MT stabilizer – microtubule stabilization, imaging screen. HeLa tubulin immunostaining HCS, 24 h; share of cells brighter than vehicle mean+2SD. % tubulin-high responders, % at 10 µM. actives 0.83% (n = 200,000). AID 2205;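 active = plate Z-score above 3 for both tubulin-high and condensed-nucleus cell shares, with cell loss under 80%, at 10 µM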;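 note: anti alpha tubulin signal scored within the nucleus-defined area of each cell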
HSV augment – HSV replication enhancement; HSV replication augmentation in cells, fold increase; maximum fold increase; actives 0.005% (n = 220,000); in the data active = maximum fold increase above about 1.5; tested in PC3 cells
bCat nuc transl – beta-catenin nuclear translocation modulation | HeLa beta-catenin nuclear translocation, immunofluorescence imaging | nuclear translocation activity, % at 5 µM | actives 0.3% (n = 190,000) | AID 1665;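 active = nuclear translocation activity above 50% at 5 µM, with a well cell count of 50 or more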;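 note: per-cell ratio of nuclear to cytoplasmic median beta-catenin stain intensity; plate controls were DMSO negative control for no effect and GSK-3 inhibitor IX positive control for full effect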
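Test system: HeLa cells, endogenous beta-catenin; Compound: single 5 µM dose plus 0.02–20 µM confirmation series; Times: compound exposure 24 h at 37°C; Signal: fluorescence imaging of beta-catenin antibody stain plus DAPI; Read-out: % activation, nuclear-to-cytoplasmic median beta-catenin signal ratio per cell.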
ROMK primary – modulates human ROMK potassium channel activity; B-score at 10 µM; Tet-inducible ROMK, thallium flux fluorescence; actives lie on both sides; actives 2% (n = 130,000); P48048; AID 1918;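 active = signal ratio slope over the read window, or its plate-corrected B-score, at least 3 SD from the plate mean, either direction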;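 note: B-score of the F/F0 ratio slope over 7 to 12 s after thallium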
Target sequence (P48048 whole entry, looked up): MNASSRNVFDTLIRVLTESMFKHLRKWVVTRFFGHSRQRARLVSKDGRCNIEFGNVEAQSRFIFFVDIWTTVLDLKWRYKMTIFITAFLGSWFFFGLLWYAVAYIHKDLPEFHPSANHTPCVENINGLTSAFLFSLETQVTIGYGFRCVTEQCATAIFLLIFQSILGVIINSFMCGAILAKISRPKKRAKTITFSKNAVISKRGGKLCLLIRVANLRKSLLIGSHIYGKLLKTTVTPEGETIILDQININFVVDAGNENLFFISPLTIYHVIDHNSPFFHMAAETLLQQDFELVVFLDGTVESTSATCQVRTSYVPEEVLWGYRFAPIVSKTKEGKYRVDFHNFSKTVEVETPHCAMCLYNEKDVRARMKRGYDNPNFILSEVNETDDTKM
Insulin prom inh – TRM-6 insulin promoter activity inhibition. TRM-6 cells, insulin promoter-eGFP reporter, imaging; reporter expression induced with tamoxifen. AID 1273. actives 0.9% (n = 130,000). inhibition, % at 2 µM;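 active = inhibition above the mean plus 3 SD, with well images judged a real hit on visual review, cut at about 60% in these data, passing the limit was not always enough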
The depositor's hits bear a star; i = inactive; . = not tested or not shown. This is a sample that favours compounds with a hit; in the whole collection about 2.4% have one here.

SMILES | MT stabilizer | HSV augment | bCat nuc transl | ROMK primary | Insulin prom inh
N#CCCn1cc(/C=C(\C#N)c2nc3ccccc3s2)c(-c2ccc(F)cc2)n1 | 4 | i | -5 | . | 74*
O=C1c2ccccc2C(=O)N1CC(O)CNc1ccc(Br)cc1 (stereo unspecified) | 2 | i | -1 | . | 72*
Cc1cc(C)n2c(SCC(C)C)nnc2n1 | 2 | i | 1 | . | 62
N#C/C(=C/c1ccc(Sc2nc3ccccc3[nH]2)o1)c1cccc(F)c1 | 1 | i | . | -0.6 | 72*
Cn1ccnc1C(=O)c1cc(SCC(=O)NCc2ccccc2)nc2ccccc12 | 16* | i | -2 | . | 0
COc1ccc(S(=O)(=O)Nc2nc3ccccc3nc2Nc2ccc3c(c2)OCO3)cc1 | 2 | i | 3 | -0.63 | -20
O=C(c1ccccc1)c1cc([N+](=O)[O-])ccc1N1CCOCC1 | 10 | i | 178* | . | .
CC(C)(C)C(=O)NNC(=O)c1cc(C(C)(C)C)nn1Cc1ccccc1 | . | i | 0 | -0.35 | .
CC1=NOC(=O)/C1=C\c1ccc(-c2ccc(Br)cc2)o1 | 1 | i | 1 | -0.75 | 25
O=C1CCC(c2ccccc2)(c2ccccc2)CC1 | . | i | 0 | . | .
COc1ccc(OC)c(NS(=O)(=O)c2ccc(N3CCCC3=O)cc2)c1 | 22* | i | 147* | 2.3 | .
CC(C)c1ccc(OCC(O)CN2CCN(c3ccccc3)CC2)cc1 (stereo unspecified) | 4 | i | 6 | -2.8* | .
Fc1ccc(-c2onc3ccc(C4OCCO4)cc23)cc1 | 2 | i | 0 | -0.12 | 7
CCN(CC)CCNC(=O)c1ccc(NC(=O)c2ccc(F)cc2)cc1 | 3 | i | -3 | -0.41 | .
Cc1ccc(NC(=O)COc2ccc(Br)cc2C)cc1 | 1 | i | -2 | 0.1 | 32
CCN(CC)CCCN1CC(O)=C(c2nc3ccccc3s2)C1=N | 1 | i | -2 | -2.1 | 66*
CCOC(=O)c1ccc(NC(=O)COc2ccc(S(=O)(=O)NC(C)(C)C)cc2)cc1 | 2 | i | 0 | 0.7 | 53
Cc1ccc2cc(CN(CC3CCCO3)C(=S)Nc3ccccc3)c(=O)[nH]c2c1 (stereo unspecified) | 16* | i | 64* | 0.99 | .
Cc1cc(-c2ccccc2)c2c(=O)[nH][nH]c2n1 | 2 | i | 0 | 0.37 | 6
COC(=O)CN1C(c2ccccc2)=Nc2ccc(Cl)cc2C1c1ccccc1 (stereo unspecified) | 2 | i | 1 | -3.1* | -23
CN(C)c1ccc(-c2nn3c(-c4ccc(Cl)cc4Cl)nnc3s2)cc1 | 30* | . | 53* | . | -37
O=C(COC(=O)c1cccs1)NCC1CCCCC1 | 2 | i | -1 | 0.64 | .
O=C(Cn1c(=O)oc2cccnc21)Nc1ccc(C(F)(F)F)cc1 | . | i | 0 | -0.023 | .
COc1ccc(C(=O)N(Cc2ccccc2)Cc2cc3cc4c(cc3[nH]c2=O)OCCO4)cc1 | 36* | i | -2 | . | 0
O=C(Nc1nnc(-c2ccc(F)cc2)o1)c1cccc([N+](=O)[O-])c1 | 2 | i | -2 | -1.6 | 0
SMILES | MT stabilizer | HSV augment | bCat nuc transl | ROMK primary | Insulin prom inh
CNC(=S)N(CCc1ccccc1)Cc1cc2cc(OC)c(OC)cc2[nH]c1=O | 3 | i | -2 | -0.12 | 62*
COc1cccc(-c2nc(-c3ccccc3)nc(N3CCN(C)CC3)c2C#N)c1 | 19* | i | 50* | 0.83 | .
CC(=O)C(=Nc1ccccc1Cl)NNc1ccc(Cl)cc1 | 3 | i | 0 | -0.73 | 75*
Cc1cc(C)c(S(=O)(=O)N2CCCOC2CNC(=O)C(=O)NCc2ccco2)c(C)c1 (stereo unspecified) | 2 | i | -1 | -0.21 | .
O=[N+]([O-])c1ccc(N=Nc2c(Cl)cc(O)cc2Cl)cc1 | . | i | 1 | -8.8* | .
COC(=O)C(CC(C)C)NC(=O)C(Cc1ccccc1)NC(=O)C1CCCN1C(=O)OC(C)(C)C (stereo unspecified) | 2 | i | 0 | 0.14 | .
COc1ccc(CNC(=O)/C=C/c2ccco2)cc1OC | 3 | i | 1 | 0.29 | 71*
CC12CCC(C(=O)N3CCCc4ccccc43)(OC1=O)C2(C)C (stereo unspecified) | 1 | i | -2 | 0.46 | 26
CC1=NC(C(F)(F)F)(C(F)(F)F)C2=C(CC(C)(C)CC2=O)N1Cc1ccco1 | 2 | i | . | 0.91 | 35
CCc1nc(N2CCCCC2C(=O)O)c2oc3ccccc3c2n1 (stereo unspecified) | . | i | 0 | 0.013 | .

Screening data: PubChem, several laboratories
